17 compounds from PubChem BioAssay can be followed below.

Active and inactive are the calls of the source.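 Rule for the calls, unless noted: active = GFP response above 150% of the DMSO level; inconclusive = fewer than 70 events counted for a yeast strain; inactive = the rest.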

Assay [1] is described as follows: hit retest on RPL19A-GFP reporter strain – cell-based, S. cerevisiae, flow cytometry, cherry picks, mother/daughter gates, confirmation (AID 2270;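 active = GFP response below 50% of the DMSO control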). The note with it: 3 h, at 10 µM, stronger effect = lower value, 100 = same GFP as DMSO wells.
The nature of assay [2]: yeast TOR pathway reporter LAP4-GFP change – cell-based, cherry picks, flow cytometry, mother/daughter gates, confirmation (AID 2271;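 active = GFP response above 150% of the DMSO control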;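 note: ratio of sample to DMSO plate mean so 100% equals DMSO level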). The conditions noted are these: S. cerevisiae LAP4-GFP strain, 3 h, at 10 µM, stronger effect = higher value, 100 means same as DMSO control. In outline: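 Material – Alexa Fluor 633-labelled Saccharomyces cerevisiae GFP-fusion strain, single-plex · Incubation – compound exposure 3 h at 30 °C, end-over-end rotation · Measured by – GFP by flow cytometry · Measure – median GFP fluorescence as percent of plate-mean DMSO wells · Control set – positive rapamycin (400 ng/mL), negative DMSO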
A general note: A flow cytometer gives signals particle by particle.

The nature of assay [3]: TOR pathway reporter MEP2-GFP, retest of hits – S. cerevisiae, flow cytometry GFP, cherry picks, confirmation (AID 2272;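 active = GFP response above 150% of the DMSO control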;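 note: ratio of well signal to plate DMSO mean so 100% equals DMSO level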). The conditions noted are these: S. cerevisiae MEP2-GFP strain, 3 h, at 10 µM, stronger effect = higher value.
Assay [4] can be described thus: yeast AGP1-GFP fluorescence change, single-dose – cell-based, flow cytometry, S. cerevisiae, cherry picks, confirmation (AID 2273).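 Note: median GFP channel fluorescence over the whole cell population gate.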 The note with it: S. cerevisiae AGP1-GFP strain, 3 h, at 10 µM.
Assay [5] in a line: TOR pathway CIT2 reporter hit retest – S. cerevisiae, GFP fusion, cherry picks, mother/daughter gates, confirmation (AID 2274). The conditions noted are these: S. cerevisiae CIT2-GFP strain, flow cytometry, 3 h, at 10 µM, stronger effect = higher value.
Where [6] appears, read: measured here: daughter cell gate.
Setting [7] is: measured here: mother cell gate.
The mark [8] stands for this setting: measured here: daughter cell gate response.
Setting [9] is: measured here: mother cell gate response.

For `COc1ccc(-c2noc(CCC(=O)Nc3cccc(C)c3)n2)cc1`, the GFP response vs DMSO in assay [1] is 96.6% (inactive); in assay [1] (setting [6]), 96.7%; in assay [1] (setting [7]) it was 96.2%; in assay [3] it was 102% (inactive). Also, the results for the GFP response relative to DMSO in assay [2], in assay [2] (setting [8]) and in assay [2] (setting [9]) were 109% (inactive), 105% and 108%, respectively. Further, the GFP response, % of DMSO was 96.9% (inactive) in assay [4], 97.8% (inactive) in assay [5], 98.3% in assay [5] (setting [6]) and 94.5% in assay [5] (setting [7]).

For the compound `O=C1C(Cl)=C(Nc2ccccc2O)C(=O)N1c1ccccc1`, the GFP response vs DMSO in assay [1] was 97.4% (inactive); in assay [1] (setting [6]) it was 98%; in assay [1] (setting [7]), 97.1%; in assay [3] it was 104% (inactive). The GFP response relative to DMSO in assay [2] was 112% (inactive); in assay [2] (setting [8]), 108%; in assay [2] (setting [9]), 113%. In addition, the GFP response, % of DMSO in assay [4] is 103% (inactive); in assay [5] it was 99.3% (inactive); in assay [5] (setting [6]), 100%; in assay [5] (setting [7]), 98%.

In the case of `C/C(=N\NC(=O)c1cccc(Br)c1)c1ccc(Br)cc1`, the GFP response vs DMSO was 96.7% (inactive) in assay [1], 98.7% in assay [1] (setting [6]), 95% in assay [1] (setting [7]) and 103% (inactive) in assay [3]. The GFP response relative to DMSO in assay [2] was 106% (inactive); in assay [2] (setting [8]) it was 97.5%; in assay [2] (setting [9]), 107%. Besides, the GFP response, % of DMSO in assay [4] is 98.8% (inactive); in assay [5], 98.6% (inactive); in assay [5] (setting [6]), 101%; in assay [5] (setting [7]), 98.2%.

For the compound `COc1ccc(/C=C2\Sc3ccc(C(=O)N4CCc5ccccc5C4)cc3N(C)C2=O)cc1`, the GFP response vs DMSO was 98.4% (inactive) in assay [1], 97.4% in assay [1] (setting [6]), 99.5% in assay [1] (setting [7]) and 102% (inactive) in assay [3]. Also, the GFP response relative to DMSO was 99.2% (inactive) in assay [2], 99.2% in assay [2] (setting [8]) and 98.3% in assay [2] (setting [9]). The GFP response, % of DMSO in assay [4] was 102% (inactive); in assay [5], 99.7% (inactive); in assay [5] (setting [6]) it was 99.1%; in assay [5] (setting [7]), 98.5%.

On to `Cc1ccc(N2C(=O)C3C4C=CC(CNC(=S)N5CCN(c6cccc(C)c6)C(C)C5)(O4)C3C2=O)cc1` (configuration not stated), for which the GFP response vs DMSO in assay [1] was 97.3% (inactive); in assay [1] (setting [6]), 97.3%; in assay [1] (setting [7]), 96.7%; in assay [3], 103% (inactive). The GFP response relative to DMSO in assay [2] is 92.9% (inactive); in assay [2] (setting [8]) it was 92.9%; in assay [2] (setting [9]), 94.4%. The GFP response, % of DMSO in assay [4] is 103% (inactive); in assay [5], 100% (inactive); in assay [5] (setting [6]), 97.6%; in assay [5] (setting [7]), 100%.

Take `O=C(c1ccc([N+](=O)[O-])o1)N(Cc1nnc(-c2ccccc2Cl)o1)C1CC1`: the GFP response vs DMSO was 99.4% (inactive) in assay [1], 100% in assay [1] (setting [6]), 99.5% in assay [1] (setting [7]) and 99% (inactive) in assay [3]. Also, the GFP response relative to DMSO in assay [2] is 98.2% (inactive); in assay [2] (setting [8]), 99.1%; in assay [2] (setting [9]), 98.4%. Besides, the GFP response, % of DMSO in assay [4] was 101% (inactive); in assay [5], 98.8% (inactive); in assay [5] (setting [6]), 101%; in assay [5] (setting [7]), 96.8%.

As to `Cc1ccc2c(nc3s/c(=C\c4ccc(-c5ccccc5C(=O)O)o4)c(=O)n32)c1C`, the GFP response vs DMSO in assay [1] is 119% (inactive); in assay [1] (setting [6]) it was 117%; in assay [1] (setting [7]), 117%; in assay [3], 346% (active). Moreover, the GFP response relative to DMSO was 243% (active) in assay [2], 218% in assay [2] (setting [8]) and 259% in assay [2] (setting [9]). Further, the GFP response, % of DMSO in assay [4] was 119% (inactive); in assay [5] it was 157% (active); in assay [5] (setting [6]), 158%; in assay [5] (setting [7]), 154%.

For `Cc1c(O)ccc(C(=O)CN2CCN(c3ccc(F)cc3)CC2)c1O`, the GFP response vs DMSO in assay [1] was 98% (inactive); in assay [1] (setting [6]), 97.3%; in assay [1] (setting [7]), 96.7%; in assay [3], 106% (inactive). In addition, the GFP response relative to DMSO is 101% (inactive) in assay [2], 99% in assay [2] (setting [8]) and 101% in assay [2] (setting [9]). Further, the GFP response, % of DMSO is 101% (inactive) in assay [4], 101% (inactive) in assay [5], 99.3% in assay [5] (setting [6]) and 102% in assay [5] (setting [7]).

Consider `COc1ccc(CN2CN(C(C)C)CSC2=S)cc1`, for which the GFP response vs DMSO in assay [1] was 98.8% (inactive); in assay [1] (setting [6]) it was 96.7%; in assay [1] (setting [7]) it was 92.1%; in assay [3], 146% (inactive). Besides, the GFP response relative to DMSO in assay [2] is 112% (inactive); in assay [2] (setting [8]), 106%; in assay [2] (setting [9]), 107%. Moreover, the GFP response, % of DMSO in assay [4] was 107% (inactive); in assay [5], 80.8% (inactive); in assay [5] (setting [6]), 80.1%; in assay [5] (setting [7]) it was 75.1%.

As to `CC(C)(C)C1=CC=C(C(C)(C)C)C(=O)C1=O`, the GFP response vs DMSO was 102% (inactive) in assay [1], 102% in assay [1] (setting [6]), 99.7% in assay [1] (setting [7]) and 104% (inactive) in assay [3]. The GFP response relative to DMSO in assay [2] was 136% (inactive); in assay [2] (setting [8]) it was 131%; in assay [2] (setting [9]), 136%. For the same compound, the GFP response, % of DMSO is 98.7% (inactive) in assay [4], 104% (inactive) in assay [5], 104% in assay [5] (setting [6]) and 96.8% in assay [5] (setting [7]).

For the compound `CC(=O)Nc1ccc(NC(=O)c2oc3cc(C)c(C)cc3c2C)cc1`, the GFP response vs DMSO in assay [1] is 99% (inactive); in assay [1] (setting [6]), 96.4%; in assay [1] (setting [7]), 99.4%; in assay [3], 102% (inactive). For the same compound, the GFP response relative to DMSO in assay [2] was 99.2% (inactive); in assay [2] (setting [8]), 99.2%; in assay [2] (setting [9]) it was 98.3%. Besides, the GFP response, % of DMSO was 102% (inactive) in assay [4], 101% (inactive) in assay [5], 99.1% in assay [5] (setting [6]) and 98.5% in assay [5] (setting [7]).

Consider `N#C/C(=C\c1cccc(Oc2ccccc2)c1)C(=O)N1CCOCC1`, for which the GFP response vs DMSO in assay [1] is 97.8% (inactive); in assay [1] (setting [6]) it was 97.8%; in assay [1] (setting [7]), 95.1%; in assay [3], 98.8% (inactive). Further, the GFP response relative to DMSO in assay [2] is 137% (inactive); in assay [2] (setting [8]), 128%; in assay [2] (setting [9]), 141%. In addition, the GFP response, % of DMSO in assay [4] is 104% (inactive); in assay [5] it was 90.9% (inactive); in assay [5] (setting [6]) it was 90.5%; in assay [5] (setting [7]), 87.8%.

`C/C(CC(=O)Nc1cc(C)ccn1)=N\NC(=O)c1cccc(F)c1`: the GFP response vs DMSO in assay [1] is 98.6% (inactive); in assay [1] (setting [6]) it was 97.5%; in assay [1] (setting [7]), 98.7%; in assay [3], 100% (inactive). Also, the GFP response relative to DMSO was 97.4% (inactive) in assay [2], 97.2% in assay [2] (setting [8]) and 99.3% in assay [2] (setting [9]). For the same compound, the GFP response, % of DMSO in assay [4] is 94.1% (inactive); in assay [5], 93.9% (inactive); in assay [5] (setting [6]), 94.8%; in assay [5] (setting [7]), 93.4%.

On to `CCN(CC)S(=O)(=O)c1ccc(O)c(C(=O)OCC(=O)NC2CCCC2)c1`, for which the GFP response vs DMSO in assay [1] was 99.2% (inactive); in assay [1] (setting [6]), 97.9%; in assay [1] (setting [7]), 99.5%; in assay [3], 96.8% (inactive). For the same compound, the GFP response relative to DMSO is 98.2% (inactive) in assay [2], 97.5% in assay [2] (setting [8]) and 97.3% in assay [2] (setting [9]). Besides, the GFP response, % of DMSO in assay [4] is 102% (inactive); in assay [5] it was 105% (inactive); in assay [5] (setting [6]), 103%; in assay [5] (setting [7]) it was 103%.

Regarding `O=C(NCc1ccc2c(c1)OCO2)c1nc(S(=O)(=O)Cc2ccccc2)ncc1Cl`, the GFP response vs DMSO in assay [1] was 97.8% (inactive); in assay [1] (setting [6]) it was 96.2%; in assay [1] (setting [7]) it was 97.4%; in assay [3] it was 99.5% (inactive). Also, the results for the GFP response relative to DMSO in assay [2], in assay [2] (setting [8]) and in assay [2] (setting [9]) were 109% (inactive), 102% and 109%, respectively. The GFP response, % of DMSO was 94.5% (inactive) in assay [4], 99.3% (inactive) in assay [5], 98.3% in assay [5] (setting [6]) and 96.8% in assay [5] (setting [7]).

For the compound `CCOc1ccc(N2C(=O)CC(Sc3ncccn3)C2=O)cc1` (configuration not stated), the GFP response vs DMSO in assay [1] is 98.2% (inactive); in assay [1] (setting [6]), 98.4%; in assay [1] (setting [7]) it was 99.2%; in assay [3], 100% (inactive). For the same compound, the GFP response relative to DMSO in assay [2] is 97.9% (inactive); in assay [2] (setting [8]), 97.6%; in assay [2] (setting [9]), 98.3%. Moreover, the GFP response, % of DMSO in assay [4] was 101% (inactive); in assay [5] it was 104% (inactive); in assay [5] (setting [6]), 105%; in assay [5] (setting [7]), 104%.

In the case of `O=C(c1ccccc1Br)N1CCN(c2ccccc2)CC1`, the GFP response vs DMSO in assay [1] was 104% (inactive); in assay [1] (setting [6]), 106%; in assay [1] (setting [7]), 105%; in assay [3] it was 109% (inactive). In addition, the GFP response relative to DMSO in assay [2] is 93.8% (inactive); in assay [2] (setting [8]), 92.5%; in assay [2] (setting [9]), 97.2%. The GFP response, % of DMSO was 94.3% (inactive) in assay [4], 93.9% (inactive) in assay [5], 94.8% in assay [5] (setting [6]) and 94.4% in assay [5] (setting [7]).
